Key:
Type in all cases: functional
Staphylococcus aureus [1] = test: Antibacterial activity against Staphylococcus aureus Smith infected in sc dosed mouse assessed as survival of host administered 1 hr and 5 hrs post challenge measured 72 hrs post challenge
Method in brief: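 Mice infected ip with about 2×10^3 S. aureus Smith organisms per mouse, culture diluted in 4% hog gastric mucin for uniformly lethal infection. Twofold dilutions given sc in equally divided portions at 1 and 5 h postinfection, four groups of ten mice. Survivors observed for 72 h. PD50 (total mg/kg protecting 50%) calculated by probit analysis.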

Staphylococcus aureus [2] = test: Antibacterial activity against penicillin G-resistant Staphylococcus aureus ATCC 14154 by agar inclusion method
Method in brief: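 MIC by agar inclusion in brain heart infusion medium, pH 7.4, using twofold dilutions. Strain ATCC 14154 is penicillin G resistant. Values reported in […].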

Streptococcus pyogenes = test: Antibacterial activity against Streptococcus pyogenes ATCC 8668 by agar inclusion method
Method in brief: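 MIC by agar inclusion, twofold dilutions in brain heart infusion medium at pH 7.4, reported in […].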

SMILES	PD50 (Staphylococcus aureus [1]) [µmol/kg]	MIC (Staphylococcus aureus [2]) [µM]	MIC (Streptococcus pyogenes) [µM]
CC(=O)OC/C=C/C1=C(C(=O)[O-])N2C(=O)[C@@H](NC(=O)Cc3cccs3)[C@H]2SC1.[Na+]	1.85	560	< 2
Cn1nnnc1SC/C=C/C1=C(C(=O)[O-])N2C(=O)[C@@H](NC(=O)Cc3cccs3)[C@H]2SC1.[Na+]	0.3	200	1.6
Cn1nnnc1SCC1=C(C(=O)[O-])N2C(=O)[C@@H](NC(=O)Cc3cccs3)[C@H]2SC1.[Na+]	1.69	100	13
CC(=O)OCC1=C(C(=O)[O-])N2C(=O)[C@@H](NC(=O)Cc3cccs3)[C@H]2SC1.[Na+] [CEPHALOTHIN SODIUM]	3.54	480	74
